ChEMBL document CHEMBL1124951, “N-phenyl-2-pyridinecarbothioamides as gastric mucosal protectants” (J Med Chem, 1990)
Calls of active or inactive are those of the source. The calls are words filed in the database; no cut-off is given here.

Key:
Rattus norvegicus [1] = experiment: Compound was evaluated for activity in stress-induced ulcer rat (po); type: functional
Summary of the method: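 Rats dosed po with drug or vehicle 30 min before immobilization in restrainers at 4-5 °C for 3 h, then euthanized. Gastric ulcers graded by size and number, with percent inhibition taken against the control mean.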

[2] = Compound was evaluated for lethal activity through acute lethality model when given perorally; type: ADME, organism-based; details: rat, in vivo, po
Rattus norvegicus [3] = experiment: Compound was evaluated for antisecretory action in the pylorus-ligated rat model (PLR) at 100 mg/kg (po); No significant activity at 100 mg/kg; type: functional, organism-based
Summary of the method: (§1)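 Drug or vehicle given orally. After 1 h, rats anesthetized with methohexital (30 mg/kg ip) and the pylorus ligated through a midline incision. Killed by CO2 4 h after surgery. Gastric volume measured and acid titrated to pH 7.0 with 0.1 N NaOH. Total acid output (microequivalents per 4 h) = volume × acid concentration.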

Rattus norvegicus [4] = species on record: Rattus norvegicus; experiment: Effective dose against ethanol-induced gastric lesions in male albino rat when given perorally was determined; 0.2-4.7; type: functional; details: Stomach, po
Summary of the method: (§2)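 Charles River male albino rats (190-219 g), food withheld 18-24 h with water available. Drug or vehicle given orally 1 h before ethanol (1 mL per rat po). Rats killed by CO2 asphyxiation 1 h after ethanol. Lesions scored single blind by size (mm2) and number per size category. Percent inhibition taken against the vehicle group mean; ED50 with 95% confidence limits obtained by regression of dose-response data.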

Rattus norvegicus [5] = experiment: Percent inhibition against ethanol-induced gastric lesions in male albino rat was determined at a dose of 10 mg/Kg; type: functional; details: Stomach; summary of the method: as §2
Rattus norvegicus [6] = species on record: Rattus norvegicus; experiment: Compound was evaluated for antisecretory action in the pylorus-ligated rat model (PLR); type: functional; summary of the method: as §1
Rattus norvegicus [7] = experiment: Compound was evaluated for activity against ethanol-induced gastric lesions mg/kg;NS=No significant activity at 25 mg/kg; type: functional, organism-based; set-up: dose 25 mg/kg; details: Stomach; summary of the method: as §2
Rattus norvegicus [8] = species on record: Rattus norvegicus; experiment: Compound was evaluated for activity in stress-induced ulcers; type: functional
Summary of the method: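 Rats dosed po with drug or vehicle 30 min before immobilization in restrainers at 4-5 °C for 3 h, then euthanized. Gastric ulcers graded by size and number, with percent inhibition taken against the control mean. ED50 with 95% confidence limits obtained by regression of dose-response data.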

Rattus norvegicus [9] = species on record: Rattus norvegicus; experiment: Compound was evaluated for activity in acute lethality model; type: ADME, organism-based; details: in vivo
Rattus norvegicus [10] = experiment: Percent inhibition against ethanol-induced gastric lesions in male albino rat was determined at a dose of 5 mg/Kg (po); type: functional; details: Stomach; summary of the method: as §2
Rattus norvegicus [11] = species on record: Rattus norvegicus; experiment: Effective dose against ethanol-induced gastric lesions in male albino rat when given perorally was determined; 1.2-5.9; type: functional; details: Stomach, po; summary of the method: as §2
Rattus norvegicus [12] = experiment: Percent inhibition against ethanol-induced gastric lesions in male albino rat was determined at a dose of 25 mg/Kg; type: functional; details: Stomach; summary of the method: as §2
Rattus norvegicus [13] = experiment: Percent inhibition against ethanol-induced gastric lesions in male albino rat was determined at a dose of 50 mg/Kg (po); type: functional; details: Stomach; summary of the method: as §2
Rattus norvegicus [14] = experiment: Percent inhibition against ethanol-induced gastric lesions in male albino rat was determined at a dose of 5 mg/Kg; type: functional; details: Stomach; summary of the method: as §2
Rattus norvegicus [15] = species on record: Rattus norvegicus; experiment: Effective dose against ethanol-induced gastric lesions in male albino rat when given perorally was determined; 2.4-11; type: functional; details: Stomach, po; summary of the method: as §2
Rattus norvegicus [16] = experiment: Compound was evaluated for antisecretory action in the pylorus-ligated rat model (PLR) at 100 mg/kg;NS=No significant activity at 100 mg/kg; type: functional, organism-based; summary of the method: as §1
Rattus norvegicus [17] = species on record: Rattus norvegicus; experiment: Compound was evaluated for activity in acute lethality model; NL=Not lethal; type: ADME, organism-based; details: in vivo
Rattus norvegicus [18] = species on record: Rattus norvegicus; experiment: Compound was evaluated for activity against ethanol-induced gastric lesions; type: functional; details: Stomach; summary of the method: as §2
Rattus norvegicus [19] = species on record: Rattus norvegicus; experiment: Effective dose against ethanol-induced gastric lesions in male albino rat when given perorally was determined; 3.0-10; type: functional; details: Stomach, po; summary of the method: as §2
Rattus norvegicus [20] = experiment: Percent inhibition against ethanol-induced gastric lesions in male albino rat was determined at a dose of 100 mg/Kg (po); type: functional; details: Stomach; summary of the method: as §2
Rattus norvegicus [21] = species on record: Rattus norvegicus; experiment: Effective dose against ethanol-induced gastric lesions in male albino rat when given perorally was determined; 0.5-1.5; type: functional; details: Stomach, po; summary of the method: as §2

S=C(Nc1ccccc1)c1ccccn1
ED50 (Rattus norvegicus [1]): 10 mg/kg | LD50 [2]: > 1000 mg/kg | ED50 (Rattus norvegicus [3]): inactive | ED50 (Rattus norvegicus [4]): 1.1 mg/kg

CCOC(=O)c1cc(NC(=S)c2ccccn2)ccc1F
inhibition in vivo at 10 mg/kg (Rattus norvegicus [5]): 10%

CNC(=C[N+](=O)[O-])NCCSCc1ccc(CN(C)C)o1 [RANITIDINE]
ED50 (Rattus norvegicus [6]): 2.4 mg/kg | ED50 (Rattus norvegicus [7]): inactive | ED50 (Rattus norvegicus [8]): 3.6 mg/kg | LD50 (Rattus norvegicus [9]): Not Active

CSc1ccc(NC(=S)c2ccccn2)cc1
inhibition in vivo at 5 mg/kg (Rattus norvegicus [10]): 31%

FC(F)(F)COc1cccc(NC(=S)c2ccccn2)c1
inhibition in vivo at 10 mg/kg (Rattus norvegicus [5]): 7%

CN(C(=S)c1ccccn1)c1cccc(F)c1
inhibition in vivo at 10 mg/kg (Rattus norvegicus [5]): 31%

S=C(Nc1ccccn1)c1ccccn1
ED50 (Rattus norvegicus [11]): 2.6 mg/kg

O=C(Nc1cccc(F)c1)c1ccccn1
inhibition in vivo at 10 mg/kg (Rattus norvegicus [5]): 24%

CCN(C(=S)c1ccccn1)c1cc(F)cc(F)c1
inhibition in vivo at 10 mg/kg (Rattus norvegicus [5]): 13%

COc1ccc(NC(=S)c2ccccn2)cc1Cl
inhibition in vivo at 25 mg/kg (Rattus norvegicus [12]): 44%

S=C(Nc1cccc(CN2CCSCC2)c1)c1ccccn1
inhibition in vivo at 10 mg/kg (Rattus norvegicus [5]): 32%

S=C(c1ccccn1)N1CCN(c2ccccc2)CC1
inhibition in vivo at 50 mg/kg (Rattus norvegicus [13]): -6%

O=C(Nc1cc(F)cc(F)c1)c1ccccn1
inhibition in vivo at 25 mg/kg (Rattus norvegicus [12]): 11%

S=C(Nc1cc(Cl)cc(Cl)c1)c1ccccn1
inhibition in vivo at 25 mg/kg (Rattus norvegicus [12]): 89%

N#CN/C(=N\c1ccccc1)c1ccccn1
inhibition in vivo at 5 mg/kg (Rattus norvegicus [14]): 37%

S=C(Nc1ccccn1)c1cnccn1
ED50 (Rattus norvegicus [15]): 5.2 mg/kg

O=S(=O)(OC[C@H]1O[C@@H](O[C@]2(COS(=O)(=O)[O][Al]([OH])[OH])O[C@H](OS(=O)(=O)[O][Al]([OH])[OH])[C@@H](OS(=O)(=O)[O][Al]([OH])[OH])[C@@H]2OS(=O)(=O)[O][Al]([OH])[OH])[C@H](OS(=O)(=O)[O][Al]([OH])[OH])[C@@H](OS(=O)(=O)[O][Al]([OH])[OH])[C@@H]1OS(=O)(=O)[O][Al]([OH])[OH])[O][Al]([OH])[OH].[OH][Al]([OH])[OH].[OH][Al]([OH])[OH].[OH][Al]([OH])[OH].[OH][Al]([OH])[OH].[OH][Al]([OH])[OH].[OH][Al]([OH])[OH].[OH][Al]([OH])[OH].[OH][Al]([OH])[OH]
ED50 (Rattus norvegicus [16]): inactive | LD50 (Rattus norvegicus [17]): Not lethal | ED50 (Rattus norvegicus [18]): 60 mg/kg

COc1ccc(NC(=S)c2ccccn2)cc1OC
inhibition in vivo at 5 mg/kg (Rattus norvegicus [10]): 0%

Cc1ccc(NC(=S)c2ccccn2)cc1Cl
inhibition in vivo at 25 mg/kg (Rattus norvegicus [12]): 22%

Cc1ccc(NC(=S)c2ccccn2)cc1F
ED50 (Rattus norvegicus [19]): 5.4 mg/kg

S=C(c1ccccn1)N1CCCc2ccccc21
inhibition in vivo at 10 mg/kg (Rattus norvegicus [5]): 17%

FC(F)(F)Oc1ccc(NC(=S)c2ccccn2)cc1
inhibition in vivo at 5 mg/kg (Rattus norvegicus [14]): 35%

Fc1cc(F)cc(NC(=S)c2cccnc2)c1
inhibition in vivo at 25 mg/kg (Rattus norvegicus [12]): 55%

O=C(O)c1cc(NC(=S)c2ccccn2)ccc1F
inhibition in vivo at 10 mg/kg (Rattus norvegicus [5]): 42%

C[S+]([O-])c1ccc(NC(=S)c2ccccn2)cc1 (centres undefined)
inhibition in vivo at 5 mg/kg (Rattus norvegicus [14]): 54%

S=C(Nc1ccc(OCc2ccccc2)cc1)c1ccccn1
inhibition in vivo at 5 mg/kg (Rattus norvegicus [10]): 47%

CN(C(=S)c1ccccn1)c1cc(F)cc(F)c1
inhibition in vivo at 25 mg/kg (Rattus norvegicus [12]): 40%

N#Cc1cc(NC(=S)c2ccccn2)ccc1F
inhibition in vivo at 10 mg/kg (Rattus norvegicus [5]): 29%

S=C(c1ccccn1)N1CCOCC1
inhibition in vivo at 50 mg/kg (Rattus norvegicus [13]): 44%

Fc1ccccc1/N=C(\S)c1ccccn1
inhibition in vivo at 100 mg/kg (Rattus norvegicus [20]): 69%

Fc1ccc(NC(=S)c2ccccn2)cc1Cl
inhibition in vivo at 25 mg/kg (Rattus norvegicus [12]): 56%

Fc1cc(F)cc(NC(=S)c2ccncc2)c1
inhibition in vivo at 25 mg/kg (Rattus norvegicus [12]): 85%

S=C(NCc1ccc2c(c1)OCO2)c1ccccn1
inhibition in vivo at 50 mg/kg (Rattus norvegicus [13]): 11%

Fc1ccc(NC(=S)c2ccccn2)cc1Cn1ccnc1
ED50 (Rattus norvegicus [21]): 0.9 mg/kg

CN1CCN(Cc2cccc(NC(=S)c3ccccn3)c2)CC1
inhibition in vivo at 10 mg/kg (Rattus norvegicus [5]): 10%

S=C(Nc1cccc(CN2CCOCC2)c1)c1ccccn1
inhibition in vivo at 10 mg/kg (Rattus norvegicus [5]): 64%
